What was measured:
[1] = Activation of ATP-sensitive potassium channel in Wistar rat pancreatic beta islets assessed as inhibition of glucose-induced insulin secretion
Rattus norvegicus [2] = species: Rattus norvegicus; assay: Activation of ATP-sensitive potassium channel in potassium-depolarized Wistar rat aortic rings assessed as myorelaxant activity against KCl-induced contraction; format: tissue-based; conditions: Aorta
Outline: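 Aorta rings were taken from fed Wistar rats (180–220 g) and contracted with KCl 30 mM. Dose–response curves were run against the plateau phase.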

Rattus norvegicus [3] = species: Rattus norvegicus; assay: Activation of ATP-sensitive potassium channel in Wistar rat pancreatic beta islets assessed as glucose-induced residual insulin secretion at 10 uM relative to control
Aorta = assay: Ratio of IC50 for inhibition of glucose-induced insulin secretion in Wistar rat pancreatic beta islets to ED50 for myorelaxant activity in Wistar rat aortic rings; format: functional
Rattus norvegicus [4] = species: Rattus norvegicus; assay: Activation of ATP-sensitive potassium channel in Wistar rat pancreatic beta islets assessed as glucose-induced residual insulin secretion at 50 uM relative to control

Compound	IC50 [1]	Activity (Rattus norvegicus [3])	Activity (Rattus norvegicus [4])	ED50 (Rattus norvegicus [2])	Ratio (Aorta)
CC1=Nc2ccc(Cl)cc2S(=O)(=O)N1 [DIAZOXIDE]	19.7 µM	71.7%	27.9%	23.8 µM	1
CC1(C)Oc2ccc(C#N)cc2C(N2CCCC2=O)C1O (configuration not stated) [CROMAKALIM]		94.7%	77.2%	0.13 µM	>769
CC(N/C(=N\C#N)Nc1ccncc1)C(C)(C)C (configuration not stated)		96%		0.35 µM	
COc1ccccc1CNC(=O)c1cccs1			83.3%	> 30 µM	

Second part, led by results:

IC50 [1]	Activity (Rattus norvegicus [3])	Activity (Rattus norvegicus [4])	Compound	ED50 (Rattus norvegicus [2])	Ratio (Aorta)
		113%	COc1ccccc1CNC(=O)NS(=O)(=O)c1ccc(Cl)cc1	> 30 µM	
		86.6%	COc1ccccc1CNC(=O)c1ccc([N+](=O)[O-])cc1	> 30 µM	

Source: ChEMBL document CHEMBL1150392, “Synthesis and activity on rat aorta rings and rat pancreatic beta-cells of ring-opened analogues of benzopyran-type potassium channel activators” (Bioorg Med Chem, 2008)
